SENP8 block-1: inhibitors of human SENP8 protease | purified SENP8, Z-RLRGG-aminoluciferin cleavage, luminescence | actives 1.2% (n = 330,000) | inhibition, % at 10 µM | AID 2540; in the data active = inhibition above about 50%
SENP6 inh: SENP6 protease inhibition; inhibition, % at 10 µM; actives 1.8% (n = 330,000); Recombinant SENP6 catalytic domain, aminoluciferin luminescence; AID 2599; Q9GZR1;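 active = inhibition above about 50% at the single tested dose, limit read from the data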;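 note: plate controls were DMSO wells with enzyme for no effect and DMSO wells lacking enzyme for full effect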
Target sequence (Q9GZR1 628-1112 limits assumed): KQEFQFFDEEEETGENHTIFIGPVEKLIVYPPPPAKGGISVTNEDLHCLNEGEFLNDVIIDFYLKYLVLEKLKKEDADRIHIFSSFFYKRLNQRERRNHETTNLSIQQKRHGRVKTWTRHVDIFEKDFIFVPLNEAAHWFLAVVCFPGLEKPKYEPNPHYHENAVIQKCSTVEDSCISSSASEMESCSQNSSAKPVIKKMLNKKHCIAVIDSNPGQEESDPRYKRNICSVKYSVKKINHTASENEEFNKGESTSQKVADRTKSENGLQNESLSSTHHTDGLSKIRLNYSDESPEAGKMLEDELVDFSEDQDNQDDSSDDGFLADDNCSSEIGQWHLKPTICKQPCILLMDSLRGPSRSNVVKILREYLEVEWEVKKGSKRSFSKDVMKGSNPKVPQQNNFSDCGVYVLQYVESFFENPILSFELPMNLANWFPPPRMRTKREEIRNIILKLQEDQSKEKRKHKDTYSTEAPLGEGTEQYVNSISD
SENP7 block: blocks the human protease SENP7; actives 1.5% (n = 330,000); inhibition, % at 5 µM; recombinant SENP7, Z-RLRGG-aminoluciferin luminescence, 40 min;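 active = inhibition above about 50% at the single test dose, limit read from the data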;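 note: plate controls were DMSO with enzyme for no effect and no enzyme buffer wells for full effect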
HSP90 inh: HSP90 refolding inhibition in rabbit reticulocyte lysate. AID 1789. inhibition, % at 5.6 µM. actives 0.91% (n = 290,000). luciferase refolding luminescence, 3 h;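 active = inhibition above the screen-wide mean plus 3 SD, computed separately per campaign, cut at about 16% in these data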;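 note: 0% = DMSO wells and 100% = 60 µM geldanamycin wells; inhibitors lower the luminescence because luciferase stays unfolded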
SENP8 block-2: blocks human SENP8 cleavage of Nedd8 substrate; Q96LD8; recombinant SENP8, Nedd8 substrate fluorescence; AID 602440; inhibition, % at 20 µM; actives 0.64% (n = 360,000); in the data active = inhibition mostly above about 40%, no sharp cut-off; inactive = mostly below about 27%
SENP1 inh: blocks the human SENP1 SUMO protease catalytic domain; Q9P0U3; recombinant SENP1 catalytic domain, CyPet-SUMO1-YPet FRET cleavage; inhibition, % at 10 µM; actives 0.21% (n = 360,000); AID 624204;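 active = inhibition at least 30% at 10 µM, raw YFP signal under a set limit, fluorescence ratio 0.5 to 1.5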;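 note: 0% = enzyme with DMSO and 100% = no enzyme wells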
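Test system: hSENP1 catalytic domain, recombinant; Amount: 20 pM final SENP1 enzyme; Medium: Tris pH 8 buffer plus EDTA, NaCl, BME, BSA, NP40, catalase; Schedule: 50 min enzyme reaction, room temperature, light-protected; Technique: FRET fluorescence in CFP and YFP emission channels; Controls: no-enzyme wells low, DMSO-plus-enzyme wells high control.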
Starred values were filed as active, the others as inactive; i = inactive; . = no result given. Rows were chosen to be rich in hits. Some 2.9% of all compounds tested hit in one or more screens of this group.

SMILES	SENP8 block-1	SENP6 inh	SENP7 block	HSP90 inh	SENP8 block-2	SENP1 inh
CN1/C(=C\C=C\C2=[N+](C)c3ccc4ccccc4c3C2(C)C)C(C)(C)c2ccccc21	35.5	58.9*	24.4	8.2	.	.
Cc1cc(N2CCCC2)ccc1C=C(C#N)C#N	-2.0	5.2	9.0	2.2	36.1	-32.0
C=CCN1C(=O)NC(=O)/C(=C/c2c(CCN(C)C(=O)c3ccccc3)cc3c(c2OC)OCO3)C1=O	-1.3	-19.9	-8.4	-0.7	54.1*	3.3
Cc1ccc(C2=CCNCC2)cc1	4.9	15.4	1.4	0.2	6.5	-0.3
c1cncc(C2Nc3cccc4cccc(c34)N2)c1	13.6	34.6	3.2	12.1	52.3*	13.9
CN1CCN(c2ccc([N+](=O)[O-])c3no[n+]([O-])c23)CC1	.	.	.	4.7	69.2*	83.7*
COC(=O)C1C=C2c3cccc4[nH]cc(c34)CC2N(C)C1 (configuration not stated)	38.5	54.1*	17.9	8.2	.	.
CCCC(=O)Nc1ccc(N2CCN(CC)CC2)c(Cl)c1	3.4	-27.7	-3.0	-0.1	13.5	0.2
CCC(CO)NC(=O)C1C=C2c3cccc4[nH]cc(c34)CC2N(C)C1 (configuration not stated)	3.7	13.3	-5.6	0.8	-393.8	38.5
O=C1NCCCCC1(Cl)Cl	.	.	.	.	2.9	3.1
COc1cc(C2c3cc4c(cc3CC3COC(=O)C32)OCO4)cc(OC)c1OC (configuration not stated)	-0.7	12.4	7.6	.	8.2	-1.8
COc1ccc(-n2c(-c3ccccc3F)nc3ccccc3c2=O)cc1	.	.	.	.	10.7	-0.7
CNc1ccc2nc3ccccc3[n+](C)c2c1	47.1	66.2*	29.7	3.7	71.8*	-3.1
N#CC(C#N)=NNc1ccc(S(N)(=O)=O)cc1	-4.4	4.9	2.8	6.8	43.5*	3.0
CC(C)C[C@H]1C(=O)N2CCC[C@H]2[C@]2(O)O[C@](NC(=O)[C@@H]3C=C4c5cccc6[nH]cc(c56)C[C@H]4N(C)C3)(C(C)C)C(=O)N12	36.4	51.1*	21.2	.	-395.7	-33.7
CC1Oc2cc3c(-c4c(O)cc(O)c5c(O)c6c(cc45)OC(C)C(C)C6=O)c(O)cc(O)c3c(O)c2C(=O)C1C (configuration not stated)	7.1	27.6	15.9	-1.3	89.1*	65.2*
CCN(CCO)c1ccc(N=Cc2c(O)n(C)c(=S)[nH]c2=O)cc1	8.3	40.1	54.3*	1.6	55.3*	79.8
CC(=O)N1N=C2C3CCN(CC3)C2C1c1cccc2ccccc12 (configuration not stated)	1.5	-8.4	-7.6	-0.8	10.0	-0.8
O=C(c1c[nH]c2ccc(S(=O)(=O)N3CCOCC3)cc2c1=O)N1CCC2(CC1)OCCO2	-15.9	-22.9	-11.7	1.1	-268.9	-0.5
CN1C(=O)/C(=C\c2ccc(N3CCCCC3)o2)C(=O)NC1=S	-5.1	-22.4	14.5	-0.5	16.6	87.8*
CCCCn1nnnc1C(c1ccccc1)N1CCC2(CC1)C(=O)NCN2c1ccccc1 (configuration not stated)	.	.	.	.	22.0	1.2
Cc1c(Cl)cccc1N1C(=O)NC(=O)/C(=C\c2cc(C)n(-c3cccc(C(=O)O)c3C)c2C)C1=O	-13.1	-3.1	10.7	1.6	11.9	-19.1
CCN1/C(=C/C=C/C2=[N+](CC)c3ccccc3C2(C)C)C(C)(C)c2ccccc21	.	.	.	.	41.2*	76.5*
Cc1ccnc(NS(=O)(=O)c2ccc(N=Cc3c(O)n(C)c(=O)n(C)c3=O)cc2)n1	0.3	-18.0	-1.1	0.3	-46.0	-57.5
C=CCN1C(=O)/C(=C\c2ccc(N3CCOCC3)o2)C(=O)NC1=S	-3.3	-14.7	3.3	-0.7	26.7	40.0*
CC[C@@H](CO)NC(=O)[C@@H]1C=C2c3cccc4[nH]cc(c34)C[C@H]2N(C)C1	.	.	.	.	-379.0	-26.0
C[C@]12CC[C@@H]3c4ccc(O)c(O)c4CC[C@H]3[C@@H]1CC[C@@H]2O	12.9	-2.3	3.8	1.7	45.1*	-0.7
COc1ccc(NC2Oc3cc4c(cc3C(c3cc(OC)c(OC)c(OC)c3)C2C)OCO4)cc1 (configuration not stated)	.	.	.	.	52.4*	1.1
